The term IC50 denotes the point on the concentration scale where inhibition reaches its midpoint.

The test system of assay [1] is T1, Monoglyceride lipase (Homo sapiens), Q99685 [C208A,C242A].
T1 sequence (whole entry): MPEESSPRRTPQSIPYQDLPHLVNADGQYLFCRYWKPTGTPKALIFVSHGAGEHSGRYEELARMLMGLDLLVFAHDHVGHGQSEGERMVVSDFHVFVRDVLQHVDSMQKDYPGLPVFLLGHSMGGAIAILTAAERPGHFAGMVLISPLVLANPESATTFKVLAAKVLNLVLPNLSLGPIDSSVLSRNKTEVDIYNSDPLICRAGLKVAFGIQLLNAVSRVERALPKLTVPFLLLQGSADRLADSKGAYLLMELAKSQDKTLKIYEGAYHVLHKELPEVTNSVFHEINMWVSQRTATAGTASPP
As to the kind of experiment: Inhibition of human MAGL C208A/C242A mutant expressed in Escherichia coli. A digest of the protocol: (§1)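 Homogenates of E. coli expressing wild-type or C201A, C208A, C242A or C208A/C242A mutant MAGL used as enzyme source in the [3H]-2-OG hydrolysis assay; n = 3 in duplicate.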

The target in assay [2] is T2, Fatty-acid amide hydrolase 1 (Homo sapiens, UniProt O00519).
T2 sequence (O00519 whole entry): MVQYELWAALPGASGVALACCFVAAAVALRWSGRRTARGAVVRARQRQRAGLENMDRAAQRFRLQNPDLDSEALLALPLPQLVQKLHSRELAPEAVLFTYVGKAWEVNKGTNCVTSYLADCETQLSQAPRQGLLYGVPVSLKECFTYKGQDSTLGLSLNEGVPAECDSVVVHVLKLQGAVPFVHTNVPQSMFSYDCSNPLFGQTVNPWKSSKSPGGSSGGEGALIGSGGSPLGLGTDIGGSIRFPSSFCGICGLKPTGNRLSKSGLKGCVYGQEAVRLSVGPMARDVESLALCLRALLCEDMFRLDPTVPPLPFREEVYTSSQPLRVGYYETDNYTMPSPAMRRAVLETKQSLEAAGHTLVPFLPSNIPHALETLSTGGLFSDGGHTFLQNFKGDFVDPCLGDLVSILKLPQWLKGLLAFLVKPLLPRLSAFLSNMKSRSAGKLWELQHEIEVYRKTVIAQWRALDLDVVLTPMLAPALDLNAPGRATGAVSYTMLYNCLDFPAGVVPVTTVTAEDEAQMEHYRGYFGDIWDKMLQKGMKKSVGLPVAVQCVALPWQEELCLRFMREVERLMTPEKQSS
Kind of assay: Inhibition of human recombinant FAAH assessed as conversion of [3H]AEA to [3H]ethanolamine after 10 mins by liquid scintillation counter. The method, boiled down:
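Human recombinant FAAH (6 ng protein, Tris-EDTA) with inhibitor in DMSO; [3H]AEA at 2 μM final, 10 min at 37 °C; stopped with ice-cold methanol–chloroform, [3H]ethanolamine in aqueous layer counted by liquid scintillation, buffer blanks subtracted; pIC50 from dose–response, mean ± SEM of three experiments in duplicate.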

Assay [3] has as its system T3, Monoglyceride lipase (Homo sapiens), Q99685 [C208A].
T3 sequence (whole entry): T1 sequence (whole entry) with A242C
As to the kind of experiment: Inhibition of human MAGL C208A mutant expressed in Escherichia coli. The method, boiled down:
as §1

Where a chain is given by its changes, count along the chain named. The source made the active and inactive calls. No cut-off for these calls is given here.

As for `CC(C)(C)c1ccc(CN2CCN(C(=S)Sc3ccc([N+](=O)[O-])cc3[N+](=O)[O-])CC2)cc1`, the inhibition entry in assay [1] and in assay [3] was “inactive” in each case. In addition, the IC50 in assay [2] is 1740 nM.

(Values after ChEMBL document CHEMBL2157991, “Synthesis and pharmacological evaluation of 2,4-dinitroaryldithiocarbamate derivatives as novel monoacylglycerol lipase inhibitors” (J Med Chem, 2012).)
